Measured values reported in ChEMBL document CHEMBL1145945, “Synthesis and biological evaluation of iodinated and fluorinated 9-(2-hydroxypropyl) and 9-(2-hydroxyethoxy)methyl purine nucleoside analogues” (J Med Chem, 2003).

Tests used:
[1] = tested on: FM3A; experiment: Inhibitory concentration required to inhibit mammary carcinoma (FM3A) cell line by 50%; assay type: functional, cell-based; conditions: Mus musculus
[2] = tested on: HT-29; experiment: Inhibitory concentration required to inhibit human colon carcinoma (HT-29) cells by 50%; assay type: functional, cell-based
Procedure, shortened: (§1)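 Monolayer cells in D-MEM or RPMI 1640 with 10% FBS, 37 °C, 5% CO2, seeded at 3 × 10⁴/mL. MTT read-out at 570 nm as % growth. IC50 by manual graphical fitting; mean ± SD, four parallel samples, three experiments.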

[3] = tested on: HeLa; experiment: Inhibitory concentration required to inhibit cervical carcinoma (HeLa) cells by 50%; assay type: functional, cell-based; conditions: Homo sapiens; procedure, shortened: as §1
[4] = Inhibitory concentration required to inhibit pancreatic carcinoma (MiaPaCa2) cells by 50%; assay type: functional, Homo sapiens; procedure, shortened: as §1
[5] = tested on: L1210; experiment: Inhibitory concentration required to inhibit murine leukemia (L1210) cell line by 50%; assay type: functional, cell-based; conditions: Mus musculus
[6] = tested on: CCRF-CEM; experiment: Inhibitory concentration required to inhibit human T-lymphocyte (CEM) cell line by 50%; assay type: functional, cell-based
[7] = tested on: HBL; experiment: Inhibitory concentration required to inhibit melanoma (HBL) cells by 50%; assay type: functional, cell-based; conditions: Homo sapiens
Procedure, shortened: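 Monolayer culture in D-MEM or RPMI 1640 plus 10% FBS, 37 °C, 5% CO2. MTT assay at 570 nm, expressed as % growth. IC50 graphically fitted by hand; four parallel samples, three experiments.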

[8] = tested on: WI-38; experiment: Inhibitory concentration required to inhibit diploid fibroblasts (WI38) by 50%; assay type: functional, cell-based; conditions: Homo sapiens
Procedure, shortened: (§2)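 Cells grown as monolayers in D-MEM or RPMI 1640 with 10% FBS at 37 °C, 5% CO2, plated at 5 × 10⁴/mL. Viable cells by MTT absorbance at 570 nm. IC50 from manual graphical fit; mean ± SD of four parallel samples in three experiments.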

[9] = tested on: HEp-2; experiment: Inhibitory concentration required to inhibit laryngeal carcinoma (Hep2) cells by 50%; assay type: functional, cell-based; conditions: Homo sapiens; procedure, shortened: as §1
[10] = tested on: SW-620; experiment: Inhibitory concentration required to inhibit human colon carcinoma (SW620) cells by 50%; assay type: functional, cell-based; procedure, shortened: as §2
[11] = tested on: MOLT-4; experiment: Inhibitory concentration required to inhibit human T-lymphocyte (Molt4/C8) cell line by 50%; assay type: functional, cell-based
[12] = tested on: FM3A (Mus musculus); experiment: Inhibitory concentration required to inhibit mammary carcinoma (FM3A) cell line by 50%

SMILES	IC50 [1] [µM]	IC50 [2] [µM]	IC50 [3] [µM]	IC50 [4] [µM]	IC50 [5] [µM]	IC50 [6] [µM]	IC50 [7] [µM]	IC50 [9] [µM]	IC50 [10] [µM]	IC50 [11] [µM]	IC50 [12] [µM]	IC50 [8] [µM]
CC(=O)OC(C)Cn1cnc2c(S)nc(N)nc21 (stereo not given)	366	> 500	89	25	128	381	630	10	0.16	370	–	0.4
CC(=O)OCCOCn1cnc2c(S)nc(N)nc21	2	> 500	5	> 500	3.2	7.5	15.8	4.9	4.2	8.9	–	> 500
COc1nc(I)nc2c1ncn2COCCO	> 500	> 500	> 500	> 500	> 500	> 500	> 500	> 500	> 500	> 500	–	> 500
CC(O)Cn1cnc2c(F)nc(N)nc21 (stereo not given)	–	> 500	63	> 500	> 500	> 500	25	–	> 500	> 500	> 500	> 500
CC(=O)OCCOCn1cnc2c(S)nc(F)nc21	136	> 500	> 500	> 500	40	37	> 500	> 500	> 500	35	–	> 500
CC(O)Cn1cnc2c(S)nc(F)nc21 (stereo not given)	> 500	> 500	> 500	> 500	> 500	> 500	> 500	> 500	> 500	> 500	–	> 500
CC(=O)OCCOCn1cnc2c(Cl)nc(I)nc21	34	> 500	398	> 500	8.6	11	19.9	56.2	15.8	9.4	–	63.1

Continued, in another order:

IC50 [1] [µM]	IC50 [2] [µM]	IC50 [3] [µM]	IC50 [4] [µM]	IC50 [5] [µM]	IC50 [6] [µM]	IC50 [7] [µM]	IC50 [9] [µM]	IC50 [10] [µM]	IC50 [11] [µM]	IC50 [12] [µM]	SMILES	IC50 [8] [µM]
47	6.42	5.13	14.5	13	15.9	5.25	6.31	3.55	12.3	–	CC(=O)OC(C)Cn1cnc2c(Cl)nc(I)nc21 (stereo not given)	14.1
479	> 500	> 500	> 500	> 500	> 500	> 500	> 500	> 500	> 500	–	CC(O)Cn1cnc2c(Cl)nc(I)nc21 (stereo not given)	> 500
155	> 500	> 500	> 500	170	117	> 500	> 500	> 500	164	–	OCCOCn1cnc2c(S)nc(F)nc21	> 500
368	> 500	> 500	> 500	226	> 500	> 500	200	> 500	> 500	–	CC(=O)OC(C)Cn1cnc2c(S)nc(F)nc21 (stereo not given)	> 500
462	> 500	> 500	> 500	421	381	> 500	> 500	> 500	436	–	CC(=O)OC(C)Cn1cnc2c(N)nc(I)nc21 (stereo not given)	> 500
452	> 500	> 500	> 500	490	465	> 500	> 500	> 500	> 500	–	CC(O)Cn1cnc2c(N)nc(I)nc21 (stereo not given)	> 500
> 500	> 500	> 500	> 500	> 500	> 500	> 500	> 500	> 500	> 500	–	Nc1nc(I)nc2c1ncn2COCCO	> 500
> 500	> 500	> 500	> 500	> 500	> 500	> 500	> 500	> 500	> 500	–	CC(=O)OC(C)Cn1cnc2c(Cl)nc(N)nc21 (stereo not given)	> 500
93	75.9	50	93.3	37	44	44.7	10	8.9	41	–	CC(=O)OC(C)Cn1cnc2c(Cl)nc(F)nc21 (stereo not given)	100
